Source: ChEMBL document CHEMBL1148494, “Comparison between 5,10,15,20-tetraaryl- and 5,15-diarylporphyrins as photosensitizers: synthesis, photodynamic activity, and quantitative structure-activity relationship modeling” (J Med Chem, 2006)
“And” between values parts separate entries of the source, which are not always exact repeats. Identical values can stand only once.

Each molecule was assayed on HCT-116 (assay: Cytotoxicity against human HCT116 cell line).
Format: functional, cell-based
Procedure, shortened: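 HCT116 cells kept in DMEM, seeded at 5 × 10⁴ cells/mL, grown 48 h, then exposed to a range of PS concentrations for 24 h. PS medium swapped for PBS; visible light from a tungsten-halogen lamp for 2 h (22 mW/cm², 158.4 J/cm²). Then 24 h at 37 °C in drug-free medium. MTT 0.4 mg/mL final for 3 h; formazan in DMSO read at 570 nm. IC50 by nonlinear regression, mean of three replicates ± SE.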

Row | SMILES | IC50
1 | COc1ccc(-c2c3nc(cc4ccc([nH]4)c(-c4ccccc4)c4nc(cc5ccc2[nH]5)C=C4)C=C3)cc1 | 0.00606 µg/mL and 12.3 nM
2 | Oc1cccc(-c2c3nc(cc4ccc([nH]4)c(-c4cccc(O)c4)c4nc(cc5ccc2[nH]5)C=C4)C=C3)c1 | 0.00351 µg/mL and 7.09 nM
3 | COc1cccc(-c2c3nc(cc4ccc([nH]4)c(-c4cc(OC)c(OC)c(OC)c4)c4nc(cc5ccc2[nH]5)C=C4)C=C3)c1 | 0.00921 µg/mL and 15.8 nM
4 | COc1ccc(-c2c3nc(c(-c4ccccc4)c4ccc([nH]4)c(-c4ccccc4)c4nc(c(-c5ccccc5)c5ccc2[nH]5)C=C4)C=C3)cc1 | 0.894 µg/mL and 1.39 µM
5 | Oc1ccc(-c2c3nc(cc4ccc([nH]4)c(-c4ccccc4)c4nc(cc5ccc2[nH]5)C=C4)C=C3)cc1 | 0.00335 µg/mL and 7.01 nM
6 | C1=Cc2nc1cc1ccc([nH]1)c(-c1ccccc1)c1ccc(cc3nc(c2-c2ccccc2)CC3)[nH]1 | 0.00151 µg/mL and 3.26 nM
7 | COc1cc(-c2c3nc(cc4ccc([nH]4)c(-c4ccccc4)c4nc(cc5ccc2[nH]5)C=C4)C=C3)cc(OC)c1OC | 0.00428 µg/mL and 7.75 nM
8 | Oc1cccc(-c2c3nc(cc4ccc([nH]4)c(-c4ccccc4)c4nc(cc5ccc2[nH]5)C=C4)C=C3)c1 | 0.00051 µg/mL and 1.06 nM
9 | Oc1ccc(-c2c3nc(c(-c4ccccc4)c4ccc([nH]4)c(-c4ccccc4)c4nc(c(-c5ccccc5)c5ccc2[nH]5)C=C4)C=C3)cc1 | 0.145 µg/mL and 230 nM
10 | Oc1cc(-c2c3nc(cc4ccc([nH]4)c(-c4ccccc4)c4nc(cc5ccc2[nH]5)C=C4)C=C3)cc(O)c1O | 0.00497 µg/mL and 9.75 nM
11 | COc1cc(-c2c3nc(cc4ccc([nH]4)c(-c4cc(OC)c(OC)c(OC)c4)c4ccc(cc5nc2C=C5)[nH]4)C=C3)cc(OC)c1OC | 0.00632 µg/mL and 9.84 nM
12 | COc1cccc(-c2c3nc(c(-c4ccccc4)c4ccc([nH]4)c(-c4ccccc4)c4nc(c(-c5ccccc5)c5ccc2[nH]5)C=C4)C=C3)c1 | 0.0998 µg/mL and 155 nM
13 | COc1cccc(-c2c3nc(cc4ccc([nH]4)c(-c4ccccc4)c4nc(cc5ccc2[nH]5)C=C4)C=C3)c1 | 0.00293 µg/mL and 5.94 nM
14 | COc1ccc(-c2c3nc(cc4ccc([nH]4)c(-c4cc(OC)c(OC)c(OC)c4)c4nc(cc5ccc2[nH]5)C=C4)C=C3)cc1 | 0.00903 µg/mL and 15.5 nM
15 | Oc1cccc(-c2c3nc(c(-c4ccccc4)c4ccc([nH]4)c(-c4ccccc4)c4nc(c(-c5ccccc5)c5ccc2[nH]5)C=C4)C=C3)c1 | 0.217 µg/mL and 344 nM
16 | C1=Cc2nc1cc1ccc([nH]1)c(-c1ccccc1)c1nc(cc3ccc([nH]3)c2-c2ccccc2)C=C1 | 0.00263 µg/mL and 5.66 nM
17 | COc1ccc(-c2c3nc(cc4ccc([nH]4)c(-c4ccc(OC)cc4)c4nc(cc5ccc2[nH]5)C=C4)C=C3)cc1 | 0.0274 µg/mL and 52.5 nM
18 | COc1cccc(-c2c3nc(cc4ccc([nH]4)c(-c4cccc(OC)c4)c4nc(cc5ccc2[nH]5)C=C4)C=C3)c1 | 0.0129 µg/mL and 24.7 nM
19 | Oc1cccc(-c2c3nc(c(-c4cccc(O)c4)c4ccc([nH]4)c(-c4cccc(O)c4)c4nc(c(-c5cccc(O)c5)c5ccc2[nH]5)CC4)C=C3)c1 [TEMOPORFIN] | 0.00517 µg/mL and 7.6 nM
20 | COc1cc(-c2c3nc(cc4ccc(cc5nc(cc6ccc2[nH]6)C=C5)[nH]4)C=C3)cc(OC)c1OC | 0.00229 µg/mL and 4.8 nM
21 | Oc1cc(-c2c3nc(c(-c4ccccc4)c4ccc([nH]4)c(-c4ccccc4)c4nc(c(-c5ccccc5)c5ccc2[nH]5)C=C4)C=C3)cc(O)c1O | 0.0353 µg/mL and 53.3 nM
22 | C1=Cc2cc3ccc([nH]3)c(-c3ccccc3)c3ccc(cc4nc(cc1n2)C=C4)[nH]3 | 0.00123 µg/mL and 3.2 nM
23 | COc1cc(-c2c3nc(c(-c4ccccc4)c4ccc([nH]4)c(-c4ccccc4)c4nc(c(-c5ccccc5)c5ccc2[nH]5)C=C4)C=C3)cc(OC)c1OC | 0.709 µg/mL and 1.01 µM
24 | COc1ccc(-c2c3nc(cc4ccc(cc5nc(cc6ccc2[nH]6)C=C5)[nH]4)C=C3)cc1 | 0.00077 µg/mL and 1.85 nM
25 | COc1ccc(-c2c3nc(c(-c4ccc(OC)cc4)c4ccc([nH]4)c(-c4cc(OC)c(OC)c(OC)c4)c4nc(c(-c5ccc(OC)cc5)c5ccc2[nH]5)C=C4)C=C3)cc1 | > 1.5 µg/mL and > 1.89 µM
